# In ChEMBL document CHEMBL4689842, “EUbOPEN Chemogenomics Library wave 1” (2021):
# Tested on: HEK-293T
# Assay: Multiplex assay against HEK293T;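 as to Population Tubulin-Different-Phenotype (%): share of the cells with healthy nuclei that show this phenotype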
# Assay type: toxicity, cell-based
# Details: human
# Summary of the method: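 With compound added, live cells were imaged on a CQ1 microscope at 37°C and 5% CO2; staining with Hoechst33342, BioTracker Green Microtubule Cytoskeleton Dye, MitoTracker Red and Annexin V Alexa Fluor 680 had been done at seeding. The CellPathfinder machine-learning gating scheme split cells into Hoechst high-intensity objects or normal cells, normal cells into healthy, pyknosed or fragmented nuclei, and pyknosed cells into mitotic or apoptotic. The tubulin, mitochondrial-mass and membrane-permeability phenotypes are per cents of healthy-nucleus cells.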
# [1] = 12 h, 1 µM, compound concentration 1 uM, replicate 1
# [2] = 12 h, 1 µM, compound concentration 1 uM, replicate 2
# [3] = 12 h, 10 µM, compound concentration 10 uM, replicate 1
# [4] = 12 h, 10 µM, compound concentration 10 uM, replicate 2
# [5] = 24 h, 1 µM, compound concentration 1 uM, replicate 1
# [6] = 24 h, 1 µM, compound concentration 1 uM, replicate 2
# [7] = 24 h, 10 µM, compound concentration 10 uM, replicate 1
# [8] = 24 h, 10 µM, compound concentration 10 uM, replicate 2
# [9] = 48 h, 1 µM, compound concentration 1 uM, replicate 1
# [10] = 48 h, 1 µM, compound concentration 1 uM, replicate 2
# [11] = 48 h, 10 µM, compound concentration 10 uM, replicate 1
# [12] = 48 h, 10 µM, compound concentration 10 uM, replicate 2
structure (smiles),measurement,setting,value
CC(Cc1ccc(O)c(O)c1)C(C)Cc1ccc(O)c(O)c1 (stereo unspecified) [NORDIHYDROGUAIARETIC ACID],Population Apoptotic (%),[1],42%
same,Population Fragmented Nuclei (%),[1],12%
same,Population Healthy Nuclei (%),[1],34%
same,Population Hoechst High Intensity Objects (%),[1],16%
same,Population Mitochondria Different-Phenotype (%),[1],81%
same,Population Mitotic Cells (%),[1],57%
same,Population Normal (%),[1],83%
same,Population Pyknosed Nuclei (%),[1],52%
same,Population Tubulin-Different-Phenotype (%),[1],6%
same,Total Cell Count,[1],150
same,Population Apoptotic (%),[2],8%
same,Population Fragmented Nuclei (%),[2],6%
same,Population Healthy Nuclei (%),[2],36%
same,Population Hoechst High Intensity Objects (%),[2],5%
same,Population Membrane Permeable-Phenotype (%),[2],2%
same,Population Mitochondria Different-Phenotype (%),[2],28%
same,Population Mitotic Cells (%),[2],91%
same,Population Normal (%),[2],94%
same,Population Pyknosed Nuclei (%),[2],57%
same,Population Tubulin-Different-Phenotype (%),[2],11%
same,Total Cell Count,[2],194
same,Population Apoptotic (%),[3],33%
same,Population Fragmented Nuclei (%),[3],12%
same,Population Healthy Nuclei (%),[3],49%
same,Population Hoechst High Intensity Objects (%),[3],15%
same,Population Membrane Permeable-Phenotype (%),[3],3%
same,Population Mitochondria Different-Phenotype (%),[3],71%
same,Population Mitotic Cells (%),[3],66%
same,Population Normal (%),[3],84%
same,Population Pyknosed Nuclei (%),[3],37%
same,Population Tubulin-Different-Phenotype (%),[3],2%
same,Total Cell Count,[3],211
same,Population Apoptotic (%),[4],11%
same,Population Fragmented Nuclei (%),[4],6%
same,Population Healthy Nuclei (%),[4],55%
same,Population Hoechst High Intensity Objects (%),[4],4%
same,Population Membrane Permeable-Phenotype (%),[4],1%
same,Population Mitochondria Different-Phenotype (%),[4],14%
same,Population Mitotic Cells (%),[4],88%
same,Population Normal (%),[4],95%
same,Population Pyknosed Nuclei (%),[4],38%
same,Population Tubulin-Different-Phenotype (%),[4],0%
same,Total Cell Count,[4],254
same,Population Apoptotic (%),[5],35%
same,Population Fragmented Nuclei (%),[5],12%
same,Population Healthy Nuclei (%),[5],42%
same,Population Hoechst High Intensity Objects (%),[5],12%
same,Population Membrane Permeable-Phenotype (%),[5],1%
same,Population Mitochondria Different-Phenotype (%),[5],46%
same,Population Mitotic Cells (%),[5],64%
same,Population Normal (%),[5],87%
same,Population Pyknosed Nuclei (%),[5],45%
same,Population Tubulin-Different-Phenotype (%),[5],15%
same,Total Cell Count,[5],156
same,Population Apoptotic (%),[6],18%
same,Population Fragmented Nuclei (%),[6],5%
same,Population Healthy Nuclei (%),[6],48%
same,Population Hoechst High Intensity Objects (%),[6],3%
same,Population Membrane Permeable-Phenotype (%),[6],6%
same,Population Mitochondria Different-Phenotype (%),[6],11%
same,Population Mitotic Cells (%),[6],81%
same,Population Normal (%),[6],96%
same,Population Pyknosed Nuclei (%),[6],46%
same,Population Tubulin-Different-Phenotype (%),[6],12%
same,Total Cell Count,[6],212
same,Population Apoptotic (%),[7],27%
same,Population Fragmented Nuclei (%),[7],17%
same,Population Healthy Nuclei (%),[7],39%
same,Population Hoechst High Intensity Objects (%),[7],7%
same,Population Membrane Permeable-Phenotype (%),[7],0%
same,Population Mitochondria Different-Phenotype (%),[7],50%
same,Population Mitotic Cells (%),[7],72%
same,Population Normal (%),[7],92%
same,Population Pyknosed Nuclei (%),[7],42%
same,Population Tubulin-Different-Phenotype (%),[7],7%
same,Total Cell Count,[7],192
same,Population Apoptotic (%),[8],16%
same,Population Fragmented Nuclei (%),[8],8%
same,Population Healthy Nuclei (%),[8],58%
same,Population Hoechst High Intensity Objects (%),[8],3%
same,Population Membrane Permeable-Phenotype (%),[8],1%
same,Population Mitochondria Different-Phenotype (%),[8],4%
same,Population Mitotic Cells (%),[8],83%
same,Population Normal (%),[8],96%
same,Population Pyknosed Nuclei (%),[8],32%
same,Population Tubulin-Different-Phenotype (%),[8],1%
same,Total Cell Count,[8],255
same,Population Apoptotic (%),[9],21%
same,Population Fragmented Nuclei (%),[9],11%
same,Population Healthy Nuclei (%),[9],68%
same,Population Hoechst High Intensity Objects (%),[9],8%
same,Population Membrane Permeable-Phenotype (%),[9],5%
same,Population Mitochondria Different-Phenotype (%),[9],19%
same,Population Mitotic Cells (%),[9],78%
same,Population Normal (%),[9],91%
same,Population Pyknosed Nuclei (%),[9],20%
same,Population Tubulin-Different-Phenotype (%),[9],14%
same,Total Cell Count,[9],223
same,Population Apoptotic (%),[10],14%
same,Population Fragmented Nuclei (%),[10],7%
same,Population Healthy Nuclei (%),[10],69%
same,Population Hoechst High Intensity Objects (%),[10],5%
same,Population Membrane Permeable-Phenotype (%),[10],7%
same,Population Mitochondria Different-Phenotype (%),[10],1%
same,Population Mitotic Cells (%),[10],85%
same,Population Normal (%),[10],94%
same,Population Pyknosed Nuclei (%),[10],23%
same,Population Tubulin-Different-Phenotype (%),[10],16%
same,Total Cell Count,[10],312
same,Population Apoptotic (%),[11],21%
same,Population Fragmented Nuclei (%),[11],21%
same,Population Healthy Nuclei (%),[11],50%
same,Population Hoechst High Intensity Objects (%),[11],11%
same,Population Membrane Permeable-Phenotype (%),[11],7%
same,Population Mitochondria Different-Phenotype (%),[11],5%
same,Population Mitotic Cells (%),[11],78%
same,Population Normal (%),[11],88%
same,Population Pyknosed Nuclei (%),[11],28%
same,Population Tubulin-Different-Phenotype (%),[11],3%
same,Total Cell Count,[11],187
same,Population Apoptotic (%),[12],14%
same,Population Fragmented Nuclei (%),[12],7%
same,Population Healthy Nuclei (%),[12],67%
same,Population Hoechst High Intensity Objects (%),[12],4%
same,Population Membrane Permeable-Phenotype (%),[12],5%
same,Population Mitochondria Different-Phenotype (%),[12],1%
same,Population Mitotic Cells (%),[12],85%
same,Population Normal (%),[12],95%
same,Population Pyknosed Nuclei (%),[12],25%
same,Population Tubulin-Different-Phenotype (%),[12],1%
same,Total Cell Count,[12],280
